# Test results as given in ChEMBL document CHEMBL1949657, “Chemical modification of the multitarget neuroprotective compound fisetin” (J Med Chem, 2012).
# The source made the active and inactive calls.
# What was measured:
# [1] = system: HT-22; experiment: Neuroprotective activity against glutamate-induced GSH loss in mouse HT22 cells assessed as intracellular GSH level at 1 to 10 uM after 24 hrs; type: functional, cell-based
# Outline: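 HT22 cells given derivatives (1–10 μM) with 5 mM glutamate. After 24 h, cell extracts analysed for total intracellular GSH by chemical assay. Fisetin 10 μM as positive control. Tested twice; positives tested a third time.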
# [2] = system: PC-12; experiment: Neurotrophic activity in rat PC12 cells assessed as neurite outgrowth at 1 to 10 uM after 24 hrs; type: functional, cell-based
# Outline: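 PC12 cells in N2 medium given derivatives (1–10 μM) for 24 h, fisetin 10 μM as positive control. 100 cells counted in each of three fields. A cell scored positive with ≥1 neurite longer than one cell-body diameter. Tested twice; positives tested a third time.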
# [3] = Antioxidant activity against ABTS radical assessed as trolox equivalent after 4 mins by TEAC assay; type: functional
# Outline: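 ABTS radical cation formed overnight with potassium persulfate and diluted to OD ~0.7 at 734 nm, then mixed with derivative in ethanol. Loss of A734 followed over 4 min. TEAC = slope of % absorbance inhibition vs concentration divided by the slope for Trolox.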
# [4] = system: N9; experiment: Antiinflammatory activity in mouse N9 cells assessed as reduction of LPS-induced microglial activation at 1 to 10 uM measured as nitrite level after 24 hrs by Griess reagent-based assay; type: functional; set-up: scale not given: the % may be the effect or the level left
# Outline: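 N9 microglia in DME with 7.5% DFCS, given 10 μg/ml LPS alone or with derivatives (1–10 μM) for 24 h. Medium spun to remove floating cells, then nitrite measured with Griess reagent, 10 min at room temperature, absorbance 550 nm. Fisetin 10 μM as positive control. Tested twice; positives tested a third time.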
# [5] = system: HT-22; experiment: Neuroprotective activity in mouse HT22 cells assessed as reduction in IAA-induced ischemia after 24 hrs by MTT assay; type: functional, cell-based
# Outline: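 HT22 cells seeded at 5×10^3/well. Next day switched to DMEM + 7.5% DFCS with 20 μM IAA ± derivative doses for 2 h, then IAA-free medium with derivative for 20 h. MTT 2.5 μg/ml for 4 h at 37 °C, solubilised in DMF/SDS pH 4.7, A570 read. Controls for compound toxicity and assay interference. EC50 from dose series; tested twice, third time if EC50 < 1 μM.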
# [6] = system: HT-22; experiment: Induction of Nrf2 expression in mouse HT22 cells from 1 to 4 hrs by immunoblotting; type: functional, cell-based
# Outline: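 Nuclear extracts taken from untreated and derivative-treated cells at 1, 2 and 4 h. Equal protein run on 10% SDS-PAGE, blotted to nitrocellulose (Ponceau-S loading check). Probed with anti-Nrf2 (1/1000) and anti-β-actin, HRP secondary, chemiluminescence. Tested twice; positives tested a third time.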
# [7] = Mus musculus, HT-22, 24 h, read-out: EC50
SMILES,Activity [1],Activity [2],Activity [3] [equiv],Activity [4] [%],"EC50 [5, 7] [nM]",EC50 ([5]; ht-22),Activity [6]
COc1cc(-c2cc(=O)c3cc(C)c(C)cc3o2)ccc1OCc1ccccc1,inactive,inactive,0.09,83,500,–,–
CCOc1cc(-c2ccc(O)c(O)c2)nc2ccccc12,Active,Active,0.9,90,20,–,–
CCOc1ccc(-c2oc3c(ccc4ccccc43)c(=O)c2O)cc1OCC,inactive,inactive,0.15,13,300,–,–
CCOc1ccc(-c2oc3cc(C)c(C)cc3c(=O)c2O)cc1OCC,inactive,inactive,0.84,11,500,–,–
O=c1cc(-c2ccc(N3CCCC3)cc2)oc2c1ccc1ccccc12,inactive,inactive,0.03,23,200,–,–
COc1cc(-c2ccc([N+](=O)[O-])c(O)c2)nc2ccccc12,inactive,inactive,0.18,25,–,Not Active,–
Oc1ccc(-c2cc(OC3CCCC3)c3ccccc3n2)cc1O [CMS-121],Active,Active,0.4,82,7,–,inactive
COc1cc(-c2ccc(O)cc2)nc2ccccc12,inactive,inactive,0.81,4,–,Not Active,–
COc1cc(/C=C/C(=O)c2ccc3ccccc3c2O)ccc1OCc1ccccc1,inactive,inactive,0.15,9,500,–,–
COc1cc(-c2ccc(N(C)C)cc2)nc2ccccc12,inactive,inactive,0.06,62,60,–,–
Cc1cc2oc(-c3ccc(O)cc3O)cc(=O)c2cc1C,inactive,inactive,0.15,5,> 500,–,–
CC(C)Oc1cc(-c2ccc(N(C)C)cc2)nc2ccccc12,inactive,inactive,0.15,71,50,–,–
COc1cc(-c2ccccc2)nc2ccccc12,inactive,inactive,0.12,6,750,–,–
COc1cc(-c2ccc(N3CCCC3)cc2)nc2ccccc12,inactive,inactive,0.27,67,–,Not Active,–
O=c1c(O)c(-c2ccc(O)c(O)c2)oc2c1ccc1ccccc12,inactive,Active,2.4,91,90,–,–
Cc1cc(O)c(C(=O)/C=C/c2ccc(O)cc2O)cc1C,inactive,Active,0.93,53,50,–,–
COc1ccc(/C=C/C(=O)c2cc(C)c(C)cc2O)cc1O,inactive,inactive,0.12,56,200,–,–
COc1cc(-c2oc3cc(C)c(C)cc3c(=O)c2O)ccc1OCc1ccccc1,inactive,inactive,0.27,14,170,–,–
Cc1cc2oc(-c3ccc(O)cc3O)c(O)c(=O)c2cc1C,inactive,inactive,1.56,0,> 500,–,–
CN(C)c1ccc(-c2cc(=O)c3ccc4ccccc4c3o2)cc1,inactive,inactive,0.24,35,250,–,–
COc1cc(-c2ccc(O)cc2O)nc2ccccc12,inactive,inactive,0.05,84,> 500,–,–

SMILES,Activity [1],Activity [2],Activity [3] [equiv],Activity [4] [%],"EC50 [5, 7] [nM]",EC50 ([5]; ht-22),Activity [6]
COc1cc(-c2cc(OC)c3ccccc3n2)ccc1O,inactive,inactive,0.15,90,500,–,–
CC(C)Oc1cc(-c2ccc(N3CCCC3)cc2)nc2ccccc12,inactive,inactive,0.27,67,500,–,–
COc1ccc(-c2cc(OC)c3ccccc3n2)cc1O,inactive,inactive,0.24,69,–,Not Active,–
Cc1cc2oc(-c3ccc(N(C)C)cc3)cc(=O)c2cc1C,inactive,inactive,0,8,> 500,–,–
O=c1c(O)c(-c2ccc(N3CCCC3)cc2)oc2c1ccc1ccccc12,inactive,Active,1.44,26,70,–,–
CCOc1ccc(-c2cc(OC)c3ccccc3n2)cc1OCC,inactive,inactive,0.12,76,–,Not Active,–
COc1cc(-c2cc(=O)c3ccc4ccccc4c3o2)ccc1O,inactive,inactive,0.2,19,40,–,–
CCOc1ccc(-c2cc(=O)c3cc(C)c(C)cc3o2)cc1OCC,inactive,inactive,0.15,2,–,Not Active,–
O=c1c(O)c(-c2ccc(O)c(O)c2)oc2ccc3ccccc3c12,inactive,Active,1.26,87,250,–,–
CC(C)Oc1cc(-c2ccc(O)cc2O)nc2ccccc12,inactive,inactive,0.27,64,210,–,–
COc1cc(-c2oc3c(ccc4ccccc43)c(=O)c2O)ccc1OCc1ccccc1,inactive,Active,0,88,80,–,–
Cc1cc2oc(-c3ccc(O)c(O)c3)c(O)c(=O)c2cc1C,inactive,inactive,1.89,82,500,–,–
COc1cc(-c2oc3c(ccc4ccccc43)c(=O)c2O)ccc1O,inactive,Active,0.63,78,> 500,–,–
Cc1cc2oc(-c3ccc(O)c(O)c3)cc(=O)c2cc1C,inactive,inactive,0.27,93,250,–,–
CCOc1ccc(-c2cc(=O)c3ccc4ccccc4c3o2)cc1OCC,inactive,inactive,0.2,2,–,Not Active,–
CCOc1ccc(/C=C/C(=O)c2ccc3ccccc3c2O)cc1OCC,inactive,inactive,0.12,5,–,Not Active,–
O=c1cc(-c2ccc(O)c(O)c2)oc2c1ccc1ccccc12,inactive,Active,0.18,55,80,–,–
Cc1cc2oc(-c3ccc(N4CCCC4)cc3)cc(=O)c2cc1C,inactive,inactive,0.12,2,> 500,–,–
CC(C)Oc1cc(-c2ccc(O)c(O)c2)nc2ccccc12,Active,Active,0.18,80,20,–,–
CCOc1ccc(/C=C/C(=O)c2cc(C)c(C)cc2O)cc1OCC,inactive,inactive,0.09,56,–,Not Active,–
